Assay results: ChEMBL document CHEMBL1134280, “Discovery and biological evaluation of a new family of potent inhibitors of the dual specificity protein phosphatase Cdc25” (J Med Chem, 2001)

Legend:
[1] = biological target: T1, Tyrosine-protein phosphatase non-receptor type 1 (Homo sapiens, UniProt P18031); test: Inhibitory Activity against Recombinant Human PTP1
T1 sequence (P18031 whole entry): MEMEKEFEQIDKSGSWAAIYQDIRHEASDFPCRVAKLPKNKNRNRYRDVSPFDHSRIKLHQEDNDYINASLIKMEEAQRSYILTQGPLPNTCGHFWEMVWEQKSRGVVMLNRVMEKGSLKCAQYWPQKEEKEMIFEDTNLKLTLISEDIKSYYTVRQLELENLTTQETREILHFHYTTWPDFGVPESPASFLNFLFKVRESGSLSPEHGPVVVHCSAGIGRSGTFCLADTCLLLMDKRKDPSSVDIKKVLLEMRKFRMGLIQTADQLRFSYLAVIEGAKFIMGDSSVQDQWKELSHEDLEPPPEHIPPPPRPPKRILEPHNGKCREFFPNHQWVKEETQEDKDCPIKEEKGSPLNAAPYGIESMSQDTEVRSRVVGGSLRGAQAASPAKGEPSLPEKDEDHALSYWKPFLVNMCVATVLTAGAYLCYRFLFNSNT
Outline: (§1)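 GST-fusion enzyme (Cdc25B₂, VHR) or human recombinant PTP1B, with O-methyl fluorescein phosphate as substrate in a miniaturized microtiter format. After 60 min at ambient temperature, product fluorescence was read (excitation 485/20, emission 530/30). IC50 values were taken from concentration–response data.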

[2] = biological target: Dual specificity protein phosphatase 3 (Homo sapiens, UniProt P51452); test: Inhibitory Activity against Recombinant Human VHR; outline: as §1
Chain of Dual specificity protein phosphatase 3 (P51452 whole entry): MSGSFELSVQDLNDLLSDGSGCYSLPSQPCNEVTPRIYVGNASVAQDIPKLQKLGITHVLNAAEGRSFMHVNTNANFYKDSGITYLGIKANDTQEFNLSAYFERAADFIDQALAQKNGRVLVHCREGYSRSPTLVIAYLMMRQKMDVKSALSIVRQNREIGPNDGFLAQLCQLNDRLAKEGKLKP

[3] = biological target: T2, M-phase inducer phosphatase 2 (Homo sapiens, UniProt P30305); test: Inhibitory activity against recombinant human cell division cycle 25B
T2 sequence (P30305 whole entry): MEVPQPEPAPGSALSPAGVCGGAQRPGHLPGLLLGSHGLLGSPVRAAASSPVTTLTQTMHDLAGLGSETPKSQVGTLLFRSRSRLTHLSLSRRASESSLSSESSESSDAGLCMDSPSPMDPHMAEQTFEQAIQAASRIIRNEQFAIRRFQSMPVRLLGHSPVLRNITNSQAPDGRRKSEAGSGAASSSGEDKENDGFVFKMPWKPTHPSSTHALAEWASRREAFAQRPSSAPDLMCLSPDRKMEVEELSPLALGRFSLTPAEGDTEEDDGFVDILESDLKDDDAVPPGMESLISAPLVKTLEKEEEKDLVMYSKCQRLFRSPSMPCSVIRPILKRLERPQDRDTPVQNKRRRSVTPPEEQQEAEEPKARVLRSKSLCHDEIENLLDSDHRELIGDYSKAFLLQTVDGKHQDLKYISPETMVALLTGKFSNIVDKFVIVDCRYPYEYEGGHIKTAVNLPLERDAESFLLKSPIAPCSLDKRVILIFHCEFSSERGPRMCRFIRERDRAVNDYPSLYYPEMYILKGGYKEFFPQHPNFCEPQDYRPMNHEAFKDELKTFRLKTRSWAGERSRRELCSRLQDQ
Outline: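 GST-fusion enzyme (Cdc25B₂, VHR) or human recombinant PTP1B, with O-methyl fluorescein phosphate as substrate in a miniaturized microtiter format. IC50 values were taken from concentration–response data.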

| Structure (SMILES) | IC50 [1] [µM] | IC50 [2] [µM] | IC50 [3] [µM] |
| --- | --- | --- | --- |
| CC(/N=C1\C=C(O)c2ncccc2C1=O)C(O)c1ccccc1 (centres undefined) | > 10 | > 10 | 0.67 |
| O=C1C(Cl)=C(Cl)C(=O)c2ncncc21 | > 10 | > 10 | 4.8 |
| CCCCCCOc1ccc(NC2=C(Cl)C(=O)c3cccnc3C2=O)cc1 | > 10 | > 10 | 0.93 |
| COc1cc(CC/N=C2\C=C(O)c3cccnc3C2=O)ccc1O | > 100 | 17 | 0.45 |
| O=C1C(Cl)=C(NC2CCc3ccccc32)C(=O)c2ncccc21 (centres undefined) | – | – | 0.3 |
| O=C1C(Cl)=C(N2CCN(CCOCCO)CC2)C(=O)c2ncccc21 | > 10 | > 10 | 0.9 |
| O=C1C(Cl)=C(Cl)C(=O)c2ncccc21 | > 10 | > 10 | 4.6 |
| O=C1C(Cl)=C(Cl)C(=O)c2cnncc21 | > 10 | > 10 | 8.9 |
| O=C1C=CC(=O)c2ncccc21 | > 10 | > 10 | 3 |
| O=C1/C(=N\C(Cc2c[nH]c3ccccc23)C(=O)O)C(Cl)=C(O)c2cccnc21 (centres undefined) | > 10 | > 10 | 16 |
| O=C1C(Cl)=C(Cl)C(=O)c2cnccc21 | > 10 | > 10 | 1.5 |
| O=C1/C(=N/CCc2cc(Br)c(O)c(Br)c2)C=C(O)c2cccnc21 | 8 | 8.5 | 0.64 |
| O=C1C(Cl)=C(NCCN2CCOCC2)C(=O)c2ncccc21 | > 100 | 4 | – |
| O=C1C(NCCN2CCOCC2)=C(Cl)C(=O)c2ncccc21 | > 10 | > 10 | 0.82 |
| CC(/N=C1\C=C(O)c2cccnc2C1=O)C(O)c1ccccc1 (centres undefined) | > 100 | 16 | 0.51 |
| O=C1C(Cl)=C(NCCc2c[nH]c3ccccc23)C(=O)c2ncccc21 | > 10 | > 10 | 5.1 |
| O=C1C(Cl)=C(NCCN2CCOCC2)C(=O)c2cnncc21 | 9.8 | 1.1 | 0.43 |
| O=C1C(Cl)=C(NCCN2CCOCC2)C(=O)c2cnccc21 | > 10 | > 10 | 0.59 |
| COC(=O)c1nc(-c2ccc3c(n2)C(=O)C(=N)C(OC)=C3O)c(N)c(-c2ccc(OC)c(OC)c2O)c1C | 8.7 | 5.1 | 0.37 |
